Experimental data as given in ChEMBL document CHEMBL5150021, “Identification of 5-(Aryl/Heteroaryl)amino-4-quinolones as Potent Membrane-Disrupting Agents to Combat Antibiotic-Resistant Gram-Positive Bacteria” (J Med Chem, 2022).
Converted amounts (≈) assume the structure as drawn. The source made the active and inactive calls. The calls are words filed in the database; no cut-off is given here.

Key:
Staphylococcus aureus [1] = assay: Antibacterial activity against methicillin resistant Staphylococcus aureus FPR3757 assessed as inhibition of bacterial growth incubated for 24 hrs by CLSI based method; type: functional; conditions: read-out: MIC100
In short: (§1)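 It was mixed 1:1 with twofold serial compound dilutions and incubated stationary at 37 °C for 24 h. MIC was the lowest concentration giving complete inhibition of observable growth, with an oxacillin control.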

Staphylococcus aureus [2] = assay: Antibacterial activity against methicillin-resistant Staphylococcus aureus MW2 assessed as inhibition of bacterial growth incubated for 24 hrs by CLSI based method; type: functional
In short: (§2)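 Broth microdilution per CLSI. Equal volume of twofold serial compound dilutions added. Incubated stationary at 37 °C for 24 h. MIC taken as lowest concentration giving complete inhibition of visible growth. Oxacillin control for Gram-positives, ceftriaxone for Gram-negatives.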

Staphylococcus aureus [3] = assay: Antibacterial activity against methicillin-resistant Staphylococcus aureus COL assessed as inhibition of bacterial growth incubated for 24 hrs by CLSI based method; type: functional; in short: as §2
Staphylococcus aureus [4] = assay: Antibacterial activity against methicillin-resistant Staphylococcus aureus N315 assessed as inhibition of bacterial growth incubated for 24 hrs by CLSI based method; type: functional; in short: as §2
Staphylococcus aureus [5] = assay: Antibacterial activity against methicillin-resistant Staphylococcus aureus NRS71 assessed as inhibition of bacterial growth incubated for 24 hrs by CLSI based method; type: functional; in short: as §2
[6] = tested on: Staphylococcus epidermidis; assay: Antibacterial activity against Staphylococcus epidermidis NIF104008 assessed as inhibition of bacterial growth incubated for 24 hrs by CLSI based method; type: functional; in short: as §2
[7] = tested on: Staphylococcus epidermidis; assay: Antibacterial activity against Staphylococcus epidermidis NIF104003 assessed as inhibition of bacterial growth incubated for 24 hrs by CLSI based method; type: functional; in short: as §2
Enterococcus faecalis [8] = assay: Antibacterial activity against Enterococcus faecalis ATCC700802 assessed as inhibition of bacterial growth incubated for 24 hrs by CLSI based method; type: functional; in short: as §2
Enterococcus faecalis [9] = assay: Antibacterial activity against Enterococcus faecalis DHMC #1 assessed as inhibition of bacterial growth incubated for 24 hrs by CLSI based method; type: functional; in short: as §2
Enterococcus faecium [10] = assay: Antibacterial activity against Enterococcus faecium ATCC19579 assessed as inhibition of bacterial growth incubated for 24 hrs by CLSI based method; type: functional; in short: as §2
Enterococcus faecium [11] = assay: Antibacterial activity against Enterococcus faecium DHMC #1 assessed as inhibition of bacterial growth incubated for 24 hrs by CLSI based method; type: functional; in short: as §2
Escherichia coli = assay: Antibacterial activity against Escherichia coli DHMC-1 assessed as inhibition of bacterial growth incubated for 24 hrs by CLSI based method; type: functional; in short: as §2
Klebsiella pneumoniae = assay: Antibacterial activity against Klebsiella pneumoniae 7117 assessed as inhibition of bacterial growth incubated for 24 hrs by CLSI based method; type: functional; in short: as §2
Enterobacter cloacae = assay: Antibacterial activity against Enterobacter cloacae ND-21 assessed as inhibition of bacterial growth incubated for 24 hrs by CLSI based method; type: functional; in short: as §2
Candida albicans = assay: Antifungal activity against Candida albicans SC5314 assessed as inhibition of bacterial growth incubated for 24 hrs by CLSI based method; type: functional
In short: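 Broth microdilution per CLSI. It is mixed 1:1 with twofold serial compound dilutions and incubated stationary at 35 °C for 24 h. MIC is read as the lowest concentration with no observable growth.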

Staphylococcus aureus [12] = assay: Antibacterial activity against community-associated methicillin-resistant Staphylococcus aureus USA300 FPR3757 assessed as inhibition of bacterial growth incubated for 24 hrs by CLSI based method; type: functional; in short: as §1
Cell membrane [13] = assay: Induction of cell membrane damage in Staphylococcus aureus USA300 assessed as cross-wall-septum formation with reduced splitting at 1 times MIC measured after 10 mins by TEM analysis; type: subcellular
Cell membrane [14] = assay: Induction of cell membrane damage in Staphylococcus aureus USA300 assessed as mesosome-like membrane inclusions at 1 times MIC measured after 1 hrs by TEM analysis
In short: (§3)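 Fixed in glutaraldehyde/paraformaldehyde in cacodylate pH 7.4, post-fixed with osmium tetroxide, stained with uranyl acetate, resin-embedded, thin-sectioned and imaged by TEM.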

Cell membrane [15] = assay: Induction of cell membrane damage in Staphylococcus aureus USA300 assessed as membrane wrinkling at 1 times MIC measured after 1 hrs by TEM analysis; in short: as §3
Cell membrane [16] = assay: Induction of cell membrane damage in Staphylococcus aureus USA300 assessed as bulging of the septum at 1 times MIC measured after 1 hrs by TEM analysis; in short: as §3
Erythrocyte = assay: Hemolytic activity in sheep erythrocytes at 32 ug/ml incubated for 1 hr; type: toxicity, cell-based, Ovis aries; conditions: dose 32 µg/ml
In short: (§4)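 4% sheep erythrocytes mixed 1:1 with twofold serial compound dilutions in PBS, incubated stationary 1 h at 37 °C, then centrifuged at 500g for 5 min. Supernatant A540 is measured and percent hemolysis is calculated relative to DMSO vehicle (0%) and Triton X-100 (100%). Triplicate, mean ± SD.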

[17] = Cytotoxicity against sheep erythrocytes assessed as reduction in cell viability; type: toxicity, cell-based, Ovis aries, Erythrocyte; in short: as §4
Vero [18] = assay: Cytotoxicity against African green monkey Vero cells assessed as increase in LDH release at 0.47 to 30 uM incubated for 24 hrs; type: toxicity, cell-based; conditions: chlorocebus sabaeus, dose 0.47-30 µM
In short: (§5)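 Confluent Vero cells (maintained in RPMI 1640 + 10% FBS, 37 °C, 5% CO2) exposed to compound at 0.47–30 μM (twofold dilutions) in serum-free medium for 24 h at 37 °C. LDH in supernatant is measured colorimetrically at 490 nm and expressed as percent of 2% detergent positive control.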

Vero [19] = assay: Cytotoxicity against African green monkey Vero cells assessed as increase in LDH release at 30 uM incubated for 24 hrs relative to control; type: toxicity, cell-based; conditions: chlorocebus sabaeus; in short: as §5
[20] = AUC (0 to 24 hrs) in CD-1 mouse at 0.5 mg/kg, iv administered as single dose and measured for 24 hrs by LC-MS/MS analysis; type: ADME, organism-based; parameters: time 24 hrs, dose 0.5 mg/kg, route iv; conditions: in vivo
In short: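 Six-week-old female CD-1 mice (20–25 g; n = 3) received one intravenous injection at 0.5 mg/kg in 5% DMA:95% (4% Cremophor EL). […] Plasma was stored at −80 °C and quantified by LC-MS/MS. AUC came from noncompartmental analysis, reported as mean ± SD.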

[21] = Volume of distribution in CD-1 mouse at 0.5 mg/kg, iv administered as single dose and measured for 24 hrs by LC-MS/MS analysis; type: ADME, organism-based; conditions: in vivo
In short: (§6)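 Six-week-old female CD-1 mice (n = 3 per route). Dosing: single 0.5 mg/kg i.v. in 5% DMA/95% (4% Cremophor EL), or 10 mg/kg oral gavage in 5% DMA/60% PEG 300/35% D5W. Tail-vein blood is collected to 24 h into K2EDTA, and plasma is analysed by LC-MS/MS. Parameters come from noncompartmental analysis.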

[22] = Half life in CD-1 mouse at 0.5 mg/kg, iv administered as single dose and measured for 24 hrs by LC-MS/MS analysis; type: ADME, organism-based; conditions: in vivo; in short: as §6
[23] = AUC (0 to 24 hrs) in CD-1 mouse at 10 mg/kg, po administered as single dose and measured for 24 hrs by LC-MS/MS analysis; type: ADME, organism-based; parameters: time 24 hrs, dose 10 mg/kg, route po; conditions: in vivo
[24] = Cmax in CD-1 mouse at 10 mg/kg, po administered as single dose and measured for 24 hrs by LC-MS/MS analysis; type: ADME, organism-based; parameters: time 24 hrs, dose 10 mg/kg, route po; conditions: in vivo
[25] = Oral bioavailability in CD-1 mouse at 10 mg/kg administered as single dose and measured for 24 hrs by LC-MS/MS analysis; type: ADME, organism-based; conditions: in vivo; in short: as §6
[26] = Protein binding in human plasma at […] incubated for 4 hrs under shaking condition by LC-MS/MS based equilibrium dialysis method; type: ADME, cell-free
In short: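 Rapid equilibrium dialysis (8k MWCO). Compound is spiked into human plasma at 10 μg/mL and dialysed against DPBS pH 7.4 with shaking for 4 h at 37 °C. Matrices are matched, proteins precipitated with methanol containing internal standard, and both chambers quantified by LC-MS/MS against a calibration curve. Percent free and bound are calculated from chamber concentrations.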

Staphylococcus aureus [27] = assay: Antibacterial activity against methicillin resistant Staphylococcus aureus FPR3757 assessed as inhibition of bacterial growth incubated for 24 hrs in presence of 10% mouse serum by CLSI based method; type: functional
In short: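 CLSI broth microdilution against MRSA FPR3757 (USA300) in Mueller–Hinton broth supplemented with 10% serum (fetal bovine or mouse). Inoculum 10⁶ CFU/mL with twofold serial compound dilutions, stationary incubation at 37 °C for 24 h. MIC read as lowest concentration with complete inhibition of visible growth.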

[28] = Kinetic aqueous solubility of the compound in DPBS at pH 7.4 at 100 ug/ml measured after 6 hrs by LC-MS/MS analysis; type: physicochemical; conditions: buffer, pH 7.4, 6 h, dose 100 µg/ml
Staphylococcus aureus [29] = assay: microbe, parasite or virus in culture; conditions: USA300 FPR3757, 24 h
Staphylococcus aureus [30] = assay: Antibacterial activity against methicillin resistant Staphylococcus aureus assessed as inhibition of bacterial growth incubated for 15 hrs by CLSI based broth microdilution method; type: functional

O=c1cc(C(F)(F)F)[nH]c2cc(C(F)(F)F)cc(Nc3ccc(C(F)(F)F)cn3)c12
MIC (Staphylococcus aureus [1]): < 0.0625 µg/mL
MIC (Staphylococcus aureus [2]): < 0.06 µg/mL
MIC (Staphylococcus aureus [3]): < 0.06 µg/mL
MIC (Staphylococcus aureus [4]): < 0.06 µg/mL
MIC (Staphylococcus aureus [5]): < 0.06 µg/mL
MIC [6]: < 0.06 µg/mL
MIC [7]: < 0.06 µg/mL
MIC (Enterococcus faecalis [8]): 2 µg/mL (≈ 4.53 µM)
MIC (Enterococcus faecalis [9]): 2 µg/mL (≈ 4.53 µM)
MIC (Enterococcus faecium [10]): < 0.06 µg/mL
MIC (Enterococcus faecium [11]): 2 µg/mL (≈ 4.53 µM)
MIC (Escherichia coli): > 128 µg/mL
MIC (Klebsiella pneumoniae): > 128 µg/mL
MIC (Enterobacter cloacae): > 128 µg/mL
MIC (Candida albicans): 256 µg/mL (≈ 580 µM)
MIC (Staphylococcus aureus [12]): 0.0625 µg/mL (≈ 0.142 µM)
Activity (Cell membrane [13]): Active
Activity (Cell membrane [14]): Active
Activity (Cell membrane [15]): Active
Activity (Cell membrane [16]): Active
Activity (Erythrocyte): Non-Toxic
CC50 [17]: > 32 µg/mL
Activity (Vero [18]): Non-Toxic
Activity (Vero [19]): 20%
AUC [20]: 4200 ng·h/mL
Vd [21]: 0.322 L/kg
t1/2 [22]: 1.88 h
AUC [23]: 43300 ng·h/mL
Cmax [24]: 3100 ng/mL
F [25]: 51.6%
PPB [26]: 99.7%
MIC (Staphylococcus aureus [27]): 4 µg/mL
Kinetic_solubility [28]: 2.4 µg/mL
MBC (Staphylococcus aureus [29]): 2 µg/mL (≈ 4.53 µM)

Oc1cc(C(F)(F)F)nc2c(OC(F)(F)F)cccc12
MIC (Staphylococcus aureus [1]): 5 µg/mL (≈ 16.8 µM)
MIC (Staphylococcus aureus [30]): 8 µg/mL (≈ 26.9 µM)
